Active and inactive are the calls of the source. The rule behind the calls is not given here.
Key:
[1] = Plasma concentration in rat complete Freund's adjuvant-induced inflammation model at 3 mg/kg, po QD for 3 consecutive days measured at 2 hrs post dose on day 1; format: ADME, organism-based; set-up: dose 3 mg/kg, route oral
Summary of the method: (§1)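 CFA (200 µL) injected intraplantar into left hind paw; next day rats dosed orally once daily for three consecutive days (1, 3 or 10 mg/kg, suspension in 0.5% methocel). Separate cohort: plasma sampled each day 2 h after dosing.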

[2] = test system: Rattus norvegicus; test: Antiinflammatory activity in Sprague-Dawley rat assessed as inhibition of carrageenan-induced thermal hyperalgesia at 1 mg/kg, po administered 3.5 hrs after carrageenan challenge measured after 5 hrs; format: functional
Summary of the method: (§2)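 Rat carrageenan-induced thermal hyperalgesia. Dosed orally as a suspension in 0.5% methocel; % inhibition reported at each dose.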

[3] = test system: Rattus norvegicus; test: Antiinflammatory activity in Sprague-Dawley rat assessed as inhibition of carrageenan-induced thermal hyperalgesia at 3 mg/kg, po administered 3.5 hrs after carrageenan challenge measured after 5 hrs; format: functional; summary of the method: as §2
[4] = test system: Rattus norvegicus; test: Plasma concentration in Sprague-Dawley rat carrageenan-induced thermal hyperalgesia model at 1 mg/kg, po; format: ADME, organism-based; set-up: dose 1 mg/kg, route oral; conditions: in vivo
Summary of the method: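 Plasma sampled immediately after the carrageenan thermal hyperalgesia experiment, following oral dosing as a suspension in 0.5% methocel.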

[5] = Clearance in rat at 1 mg/kg, iv; format: ADME, organism-based; set-up: dose 1 mg/kg, route intravenous; conditions: in vivo
Summary of the method: (§3)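 IV PK at 1 mg/kg, given as a solution in 3:1 PEG300:water. Plasma half-life, clearance and volume of distribution derived.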

[6] = Volume of distribution in rat at 1 mg/kg, iv; format: ADME, organism-based; set-up: dose 1 mg/kg, route intravenous; conditions: in vivo
Summary of the method: (§4)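 Intravenous dose of 1 mg/kg given as a solution in 3:1 PEG300:water to rat, dog or rhesus monkey. Plasma PK parameters (T1/2, clearance, Vd) derived.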

[7] = Cmax in rat at 1 mg/kg, po; format: ADME, organism-based; set-up: dose 1 mg/kg, route oral; conditions: in vivo
Summary of the method: (§5)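 Oral PK at the dose in the line, given as a suspension in 0.5% methocel. […] Reported as mean ± error.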

[8] = Cmax in rat at 10 mg/kg, po; format: ADME, organism-based; set-up: dose 10 mg/kg, route oral; conditions: in vivo; summary of the method: as §5
[9] = AUC (0 to 24 hrs) in rat at 10 mg/kg, po; format: ADME, organism-based; set-up: time < 24 hr, dose 10 mg/kg, route oral; conditions: plasma; summary of the method: as §5
[10] = Cmax in rat at 100 mg/kg, po; format: ADME, organism-based; set-up: dose 100 mg/kg, route oral; conditions: in vivo; summary of the method: as §5
[11] = AUC (0 to 24 hrs) in rat at 100 mg/kg, po; format: ADME, organism-based; set-up: time < 24 hr, dose 100 mg/kg, route oral; conditions: plasma; summary of the method: as §5
[12] = Half life in dog at 1 mg/kg, iv; format: ADME, organism-based, Canis lupus familiaris; set-up: dose 1 mg/kg, route intravenous; conditions: in vivo; summary of the method: as §3
[13] = Volume of distribution in dog at 1 mg/kg, iv; format: ADME, organism-based, Canis lupus familiaris; set-up: dose 1 mg/kg, route intravenous; conditions: in vivo; summary of the method: as §4
[14] = Oral bioavailability in dog at 1 mg/kg; format: ADME, organism-based, Canis lupus familiaris; conditions: in vivo
Summary of the method: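 Oral bioavailability from a 1 mg/kg po dose (suspension in 0.5% methocel), compared against a 1 mg/kg iv dose (solution in 3:1 PEG300:water).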

[15] = Cmax in dog at 1 mg/kg, po; format: ADME, organism-based, Canis lupus familiaris; set-up: dose 1 mg/kg, route oral; conditions: in vivo; summary of the method: as §5
[16] = AUC (0 to 24 hrs) in dog at 1 mg/kg, po; format: ADME, organism-based, Canis lupus familiaris; set-up: time < 24 hr, dose 1 mg/kg, route oral; conditions: plasma; summary of the method: as §5
[17] = Cmax in rhesus monkey at 1 mg/kg, po; format: ADME, organism-based, Macaca mulatta; set-up: dose 1 mg/kg, route oral; conditions: in vivo; summary of the method: as §5
[18] = Plasma concentration in rat complete Freund's adjuvant-induced inflammation model at 10 mg/kg, po QD for 3 consecutive days measured at 2 hrs post dose on day 1; format: ADME, organism-based; set-up: dose 10 mg/kg, route oral; summary of the method: as §1
[19] = Cmax in rat brain of complete Freund's adjuvant-induced inflammation model at 10 mg/kg, po; format: ADME, organism-based; set-up: dose 10 mg/kg, route oral
[20] = target: Voltage-gated inwardly rectifying potassium channel KCNH2 (Homo sapiens, UniProt Q12809); test: Inhibition of human hERG
[21] = AUC (0 to 24 hrs) in rat brain at 10 mg/kg, po; format: ADME, organism-based; set-up: time < 24 hr, dose 10 mg/kg, route oral
[22] = Cmax in rat brain at 10 mg/kg, po; format: ADME, organism-based; set-up: dose 10 mg/kg, route oral
[23] = Ratio of drug level in brain to plasma in rat at 10 mg/kg, po; format: ADME, organism-based; set-up: dose 10 mg/kg, route oral; conditions: read-out: BPR
[24] = Plasma concentration in rat complete Freund's adjuvant-induced inflammation model at 1 mg/kg, po QD for 3 consecutive days measured at 2 hrs post dose on day 2; format: ADME, organism-based; set-up: dose 1 mg/kg, route oral; summary of the method: as §1
[25] = Plasma concentration in rat complete Freund's adjuvant-induced inflammation model at 1 mg/kg, po at 2 hrs on third day; format: ADME, organism-based; set-up: dose 1 mg/kg, route oral; summary of the method: as §1
[26] = Plasma concentration in rat complete Freund's adjuvant-induced inflammation model at 3 mg/kg, po at 2 hrs on third day; format: ADME, organism-based; set-up: dose 3 mg/kg, route oral; summary of the method: as §1
[27] = Plasma concentration in rat complete Freund's adjuvant-induced inflammation model at 10 mg/kg, po at 2 hrs on third day; format: ADME, organism-based; set-up: dose 10 mg/kg, route oral; summary of the method: as §1
[28] = test system: Liver microsomes; test: Metabolic stability in rat liver microsomes assessed per mg of protein at 8.1 mg/kg, po after 2 to 24 hrs; format: ADME, organism-based, Microsome; set-up: dose 8.1 mg/kg, route oral
[29] = Apparent permeability across MDCK cell membrane; format: ADME, cell-based, Canis lupus familiaris; conditions: dog
Summary of the method: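 Permeability across MDCK cell monolayers, reported as Papp. Efflux ratio calculated as (B→A)/(A→B).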

[30] = test system: Rattus norvegicus; test: Antiinflammatory activity in po dosed rat assessed as inhibition of complete Freund's adjuvant-induced hind paw edema administered 1 day after complete Freund's adjuvant challenge QD for 3 consecutive days measured at 2 hrs post dose on day 1; format: functional, organism-based
Summary of the method: (§6)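 CFA 200 µL injected intraplantar into the left hind paw. From the next day, 1, 3 or 10 mg/kg po once daily for 3 days as a suspension in 0.5% methocel.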

[31] = test system: Rattus norvegicus; test: Antiinflammatory activity in rat assessed as inhibition of complete Freund's adjuvant-induced hind paw edema at 1 mg/kg, po administered 1 day after complete Freund's adjuvant challenge QD for 3 consecutive days measured at 24 hrs post dose on day 3; format: functional; summary of the method: as §6
[32] = test system: Rattus norvegicus; test: Antiinflammatory activity in rat assessed as inhibition of complete Freund's adjuvant-induced hind paw edema at 3 mg/kg, po administered 1 day after complete Freund's adjuvant challenge QD for 3 consecutive days measured at 24 hrs post dose on day 3; format: functional; summary of the method: as §6
[33] = test system: Rattus norvegicus; test: Antiinflammatory activity in rat assessed as inhibition of complete Freund's adjuvant-induced hind paw edema at 10 mg/kg, po administered 1 day after complete Freund's adjuvant challenge QD for 3 consecutive days measured at 24 hrs post dose on day 3; format: functional; summary of the method: as §6
[34] = species: Canis familiaris; test: Cardiotoxicity in dog assessed as effect on mean arterial pressure at plasma concentration of up to 24 uM; format: toxicity, organism-based, Canis lupus familiaris
[35] = species: Canis familiaris; test: Cardiotoxicity in dog assessed as effect on heart rate at plasma concentration of up to 24 uM; format: toxicity, organism-based, Canis lupus familiaris
[36] = species: Canis familiaris; test: Cardiotoxicity in dog assessed as effect on ECG intervals at plasma concentration of up to 24 uM; format: toxicity, organism-based, Canis lupus familiaris
[37] = test system: Plasma; test: Covalent protein binding in rat assessed per mg of protein at 8.1 mg/kg, po after 2 to 24 hrs; conditions: in vivo
[38] = test system: MDCK; test: Efflux ratio of permeability from basolateral to apical side over apical to basolateral side of MDCK cells; conditions: dog
[39] = test system: Rattus norvegicus; test: Antiinflammatory activity in rat assessed as reversal of complete Freund's adjuvant-induced mechanical hyperalgesia at 1 to 10 mg/kg, po administered 1 day after complete Freund's adjuvant challenge QD for 3 consecutive days measured at 24 hrs post dose on day 2
[40] = test system: Rattus norvegicus; test: Antihyperalgesic activity in rat assessed as inhibition of complete Freund's adjuvant-induced mechanical hyperalgesia measured as differential weight bearing at 1 mg/kg, po administered 1 day after complete Freund's adjuvant challenge QD for 3 consecutive days measured at 2 hrs post dose on day 1

Chain of Voltage-gated inwardly rectifying potassium channel KCNH2 (Q12809 whole entry): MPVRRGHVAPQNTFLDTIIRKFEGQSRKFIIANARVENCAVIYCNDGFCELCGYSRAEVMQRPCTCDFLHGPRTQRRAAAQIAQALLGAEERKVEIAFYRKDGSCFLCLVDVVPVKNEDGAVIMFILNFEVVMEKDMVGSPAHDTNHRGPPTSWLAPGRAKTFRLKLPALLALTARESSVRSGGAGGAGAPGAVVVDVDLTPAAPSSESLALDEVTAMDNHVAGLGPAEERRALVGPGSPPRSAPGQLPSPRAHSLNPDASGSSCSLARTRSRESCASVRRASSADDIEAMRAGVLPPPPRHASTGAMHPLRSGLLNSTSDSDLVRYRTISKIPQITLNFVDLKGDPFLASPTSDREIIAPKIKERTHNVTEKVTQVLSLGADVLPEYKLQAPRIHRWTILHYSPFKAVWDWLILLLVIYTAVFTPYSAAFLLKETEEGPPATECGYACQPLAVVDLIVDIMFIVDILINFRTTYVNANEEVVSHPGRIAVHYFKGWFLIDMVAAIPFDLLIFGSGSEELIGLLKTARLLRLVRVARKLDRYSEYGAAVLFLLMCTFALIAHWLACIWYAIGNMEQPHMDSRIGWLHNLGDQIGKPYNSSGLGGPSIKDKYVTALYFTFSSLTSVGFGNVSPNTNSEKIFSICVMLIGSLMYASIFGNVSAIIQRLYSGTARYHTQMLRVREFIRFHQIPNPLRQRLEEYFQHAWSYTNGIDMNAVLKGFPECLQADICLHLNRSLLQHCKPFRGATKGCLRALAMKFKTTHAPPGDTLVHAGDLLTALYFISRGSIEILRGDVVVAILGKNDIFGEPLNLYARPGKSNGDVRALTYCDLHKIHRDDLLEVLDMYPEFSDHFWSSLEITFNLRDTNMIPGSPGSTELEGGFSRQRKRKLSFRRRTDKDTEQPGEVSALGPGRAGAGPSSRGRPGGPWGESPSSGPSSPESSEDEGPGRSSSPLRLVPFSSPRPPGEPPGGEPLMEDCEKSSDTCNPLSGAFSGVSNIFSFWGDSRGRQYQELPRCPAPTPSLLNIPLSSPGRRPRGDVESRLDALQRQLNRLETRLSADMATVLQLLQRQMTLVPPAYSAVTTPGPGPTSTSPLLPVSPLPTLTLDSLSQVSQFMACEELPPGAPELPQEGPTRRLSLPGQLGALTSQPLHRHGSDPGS

In the case of `NC(=O)c1cnc(-c2cnc3c(Nc4ccc(C(F)(F)F)cn4)ccnc3n2)c(C(F)(F)F)c1`, the concentration at 2 h [1] is reported as 1.2 µM, the inhibition in vivo at 1 mg/kg [2] is reported as 49% and the inhibition in vivo at 3 mg/kg [3] is reported as 74%. It also gave a concentration [4] of 0.24 µM, a clearance [5] of 1.5 L/h/kg and a Vd [6] of 4.3 L/kg. The Cmax [7] was 0.3 µM, the Cmax [8] was 2.1 µM and the AUC(0-t) at 24 h [9] was 29.9 µM·h. For the same compound, the Cmax [10] was 15 µM, the AUC(0-t) at 24 h [11] was 268 µM·h and the half-life [12] was 1.5 h. It also gave a Vd [13] of 1.3 L/kg, a bioavailability [14] of 57% and a Cmax [15] of 0.5 µM. The AUC(0-t) at 24 h [16] was 2.7 µM·h, the Cmax [17] was 0.7 µM and the concentration at 2 h [18] was 2.43 µM. It also gave a Cmax [19] of 0.3 µM, an IC50 [20] of 5.9 µM and an AUC(0-t) at 24 h [21] of 3.4 µM·h. For the same compound, the Cmax [22] was 0.3 µM, the Kp [23] was 0.1 and the concentration at 2 h [24] was 0.36 µM. For the same compound, the concentration at 2 h [25] was 0.35 µM, the concentration at 2 h [26] was 1.28 µM and the concentration at 2 h [27] was 4.24 µM. For the same compound, the Stability [28] was < 10 pmol, the Papp [29] was 340 nm/s and the Activity [30] was “Dose-dependent effect”. For the same compound, the inhibition in vivo at 1 mg/kg [31] was 42%, the inhibition in vivo at 3 mg/kg [32] was 64% and the inhibition in vivo at 10 mg/kg [33] was 70%. The Activity [34] was “Non-toxic”, the Activity [35] was “Non-toxic” and the Activity [36] was “Non-toxic”. The covalent protein binding [37] was < 10 pmol/mg, the Ratio [38] was 3.1 and the inhibition [39] was “Active”. For the same compound, the inhibition in vivo at 1 mg/kg [40] was 39%.
